This passage reports IC50 results from publication PMC9893515 (Bioorganic chemistry, 2021).

One test addresses T1, recombinant human TDP2 (Homo sapiens, UniProt O95551).
T1 sequence (O95551 1-362): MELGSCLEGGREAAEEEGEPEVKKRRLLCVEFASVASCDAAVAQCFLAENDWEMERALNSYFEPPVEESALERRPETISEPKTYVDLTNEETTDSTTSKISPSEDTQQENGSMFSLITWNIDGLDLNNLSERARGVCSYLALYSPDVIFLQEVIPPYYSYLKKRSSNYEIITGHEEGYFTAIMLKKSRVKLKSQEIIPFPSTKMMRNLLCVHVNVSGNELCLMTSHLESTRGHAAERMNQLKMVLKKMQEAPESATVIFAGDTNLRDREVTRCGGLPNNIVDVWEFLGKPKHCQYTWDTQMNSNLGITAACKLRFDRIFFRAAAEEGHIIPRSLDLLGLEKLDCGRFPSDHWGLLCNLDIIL
As to the kind of experiment: Recombinant TDP2 assay. The class given is biochemical.
Conditions: not given
In a few lines:
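Human recombinant TDP2 (25 pM) with 1 nM 18-mer 5'-phosphotyrosyl ssDNA, 3'-α32P-cordycepin-labelled. Reaction ran 15 min at room temperature in Tris-HCl pH 7.5, KCl, MgCl2, EDTA, DTT, BSA and Tween 20. Stopped with formamide loading buffer, then 16% denaturing PAGE and phosphorimaging densitometry of product. […] IC50 is 50% enzyme inhibition.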
Turning to `O=C(OCC(F)(F)F)c1noc2c1C(=O)c1cccnc1C2=O` [Compound 59, 2,2,2-Trifluoroethyl 4,9-dioxo-4,9-dihydroisoxazolo[4,5-g]quinoline-3-carboxylate], the IC50 is 14 ± 2.9 µM.
The same measure, in the same setting: the value for `N#CCCOC(=O)c1noc2c1C(=O)c1cccnc1C2=O` [Compound 60, 2-Cyanoethyl 4,9-dioxo-4,9-dihydroisoxazolo[4,5-g]quinoline-3-carboxylate] was 10 ± 1.48 µM; that for `O=C(OCCc1cccc(F)c1)c1noc2c1C(=O)c1cccnc1C2=O` [Compound 61, 3-Fluorophenethyl 4,9-dioxo-4,9-dihydroisoxazolo[4,5-g]quinoline-3-carboxylate] was 8.7 ± 0.54 µM.
Take `O=C(OCCc1ccc([N+](=O)[O-])cc1)c1noc2c1C(=O)c1cccnc1C2=O` [Compound 62, 4-Nitrophenethyl 4,9-dioxo-4,9-dihydroisoxazolo[4,5-g]quinoline-3-carboxylate]: the IC50 stood at 11 ± 3.8 µM.
On the same count and under the same terms, the value for `O=C1c2ncccc2C(=O)c2c(COc3ccccc3)noc21` [Compound 65, 3-(Phenoxymethyl) isoxazolo[4,5-g]quinoline-4,9-dione] was 0.82 ± 0.28 µM; that for `CS(=O)(=O)c1ccc(OCc2noc3c2C(=O)c2cccnc2C3=O)cc1` [Compound 67, 3-((4-(Methylsulfonyl)phenoxy)methyl)isoxazolo[4,5-g]quinoline-4,9-dione] was 0.99 ± 0.13 µM; that for `N#Cc1ccc(OCc2noc3c2C(=O)c2cccnc2C3=O)cc1` [Compound 68, 4-((4,9-Dioxo-4,9-dihydroisoxazolo[4,5-g]quinolin-3-yl)methoxy)benzonitrile] was 0.74 ± 0.25 µM.
Same read-out and setting: the value for `N#Cc1ccc(OCc2noc3c2C(=O)c2cccnc2C3=O)cc1F` [Compound 69, 4-((4,9-Dioxo-4,9-dihydroisoxazolo[4,5-g]quinolin-3-yl)methoxy)-2-fluorobenzonitrile] was 0.96 ± 0.2 µM; that for `COc1ccc(-c2noc3c2C(=O)c2cccnc2C3=O)cc1OC` [Compound 70, 3-(3,4-Dimethoxyphenyl)isoxazolo[4,5-g]quinoline-4,9-dione] was 0.46 ± 0.15 µM; that for `N#Cc1ccc(-c2noc3c2C(=O)c2cccnc2C3=O)c(F)c1` [Compound 71, 4-(4,9-Dioxo-4,9-dihydroisoxazolo[4,5-g]quinolin-3-yl)-3-fluorobenzonitrile] was 0.74 ± 0.25 µM.

The same test, now with this note: read-out: TDP2 inhibitory activity IC50; mean ± SD from at least three independent experiments; recombinant TDP2.
For the compound `O=C(OCCOC12CC3CC(CC(C3)C1)C2)c1noc2c1C(=O)c1cccnc1C2=O` [Compound 63, 2-(((3 s,5s,7s)-Adamantan-1-yl)oxy)ethyl 4,9-dioxo-4,9-dihydroisoxazolo[4,5-g]quinoline-3-carboxylate], the IC50 is 20 ± 0.18 µM.
Still for that read-out and setting: the value for `O=C1c2ncccc2C(=O)c2c(COc3ccccc3Cl)noc21` [Compound 66, 3-((2-Chlorophenoxy)methyl)isoxazolo[4,5-g]quinoline-4,9-dione] was 0.94 ± 0.24 µM; that for “Ethyl 2-isopropyl-4,9-dioxo-4,9-dihydrofuro[2,3-g]quinoline-3-carboxylate [Compound 37]” was 37 ± 2 µM.
On the same count and under the same terms, the value for “Ethyl 2-isopropyl-4,9-dioxo-4,9-dihydrofuro[3,2-g]quinoline-3-carboxylate [Compound 38]” was more than 111 µM.

As a reminder, the IC50 is the concentration at which inhibition is half-maximal.
